Source: paper PMC3585837 (Drugs in R&D, 2012)
“Also recorded” adds a separate entry of the source. Where two headings read alike, the source gives them in different places.

Assays:
[1] = cited from earlier work
[2] = rat; cited from earlier work
[3] = system: dopamine-β-hydroxylase (DβH); details: cited from earlier work
[4] = type: in vivo, human; details: for AUClast test/reference geometric means ratio (GMR) / AUC∞ test/reference geometric means ratio (GMR) / Cmax test/reference geometric means ratio (GMR): fed (test) vs fasting (reference), n = 12
[5] = cited from earlier work; for Increase of the extent of systemic exposure with dose / Linearity of pharmacokinetics: once-daily 25-600 mg for 10 days
[6] = system: dopamine-β-hydroxylase (DβH); details: cited from earlier work; remark: listed apart in the source
[7] = first- and second-generation DβH inhibitors; cited from earlier work
dogs = details: cited from earlier work
Cynomolgus monkeys = details: cited from earlier work
rats = details: cited from earlier work
[8] = system: spontaneously hypertensive rats; details: cited from earlier work
[9] = 200 mg single dose, fasting condition; cited from earlier work
[10] = system: normotensive Wistar-Kyotos rats; details: cited from earlier work
mice = details: cited from earlier work
[11] = system: dopamine or noradrenaline levels in the brain; details: in contrast to peripheral tissues; cited from earlier work
[12] = system: male cardiomyopathic hamsters (Bio TO-2 dilated strain); details: male cardiomyopathic hamsters (Bio TO-2 dilated strain) with advanced congestive heart failure; cited from earlier work
[13] = Tolerability in the food-effect study; type: in vivo, human
Procedure, shortened: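 Randomized two-period crossover in 12 healthy men (18–45 y, BMI 19–28 kg/m2). Each received a single 200 mg oral dose (four 50 mg capsules, 240 mL water) after a high-fat, high-calorie breakfast or a 10 h fast; washout ≥14 days; confined until 72 h post-dose. Adverse events monitored throughout, recording onset, offset, severity, relatedness, action and outcome. Vital signs, physical examination, hematology and biochemistry at each admission.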

[14] = cited from earlier work; remark: listed apart in the source
[15] = first- and second-generation DβH inhibitors
[16] = 90% CI of GMR against the acceptance interval (80, 125)

CC(=O)NCCc1c[nH]c(=S)n1[C@H]1COc2c(F)cc(F)cc2C1 [BIA 5-961]
AUC in NAT2 rapid acetylators compared with poor acetylators [1]: markedly higher | Occurrence as metabolite of etamicastat [2]: major metabolic pathway | Activity of the metabolite [3]: inactive | Effect of food on AUC∞, AUClast and Cmax (systemic exposure) of the metabolite ([4]; etamicastat 200 mg administered in the presence of food vs fasting): significant decrease; also recorded: decreased | AUClast test/reference geometric means ratio (GMR) ([4]; single oral etamicastat 200 mg): 79.41% | AUC∞ test/reference geometric means ratio (GMR) ([4]; single oral etamicastat 200 mg): 83.47% | Cmax test/reference geometric means ratio (GMR) ([4]; single oral etamicastat 200 mg): 62.42% | Increase of the extent of systemic exposure with dose [5]: approximately dose-proportional | Linearity of pharmacokinetics [5]: linear pharmacokinetics

CCN(CC)C(=S)S [diethyldithiocarbamate]
Potency as DβH inhibitor [6, 15]: low potency | Selectivity for DβH [6, 15]: poor selectivity | Side effects [7]: toxic side effects

CCN(CC)C(=S)SSC(=S)N(CC)CC [disulfiram]
Potency as DβH inhibitor [6, 15]: low potency | Selectivity for DβH [6, 15]: poor selectivity | Side effects [7]: toxic side effects

Cl.NCCc1c[nH]c(=S)n1[C@H]1COc2c(F)cc(F)cc2C1 [etamicastat, (R)-5-(2-aminoethyl)-1-(6,8-difluorochroman-3-yl)-1,3-dihydroimidazole-2-thione hydrochloride]
No observed adverse effect level (dogs): 5 mg/kg/day | No observed adverse effect level (Cynomolgus monkeys): 20 mg/kg/day | No observed adverse effect level (rats): 30 mg/kg/day | Effect of NAT1 phenotype on pharmacokinetics [1]: no relevant effect | Heart rate [8]: did not affect | Systolic and diastolic blood pressure [8]: reduced | AUClast, arithmetic mean [9]: 2.026 µg·h/mL | AUC∞, arithmetic mean [9]: 2.23 µg·h/mL | Cmax, arithmetic mean [9]: 0.202 µg/mL | t1/2, arithmetic mean [9]: 19.8 h | Heart rate ([10]; Wistar-Kyotos rats): did not affect | Systolic and diastolic blood pressure ([10]; normotensive Wistar-Kyotos rats): no changes | No observed adverse effect level (mice): 30 mg/kg/day | Effect on dopamine or noradrenaline levels in the brain [11]: does not affect | Survival rates [12]: increased survival rates | Intensity of TEAEs ([13]; both periods): mild to moderate | Serious adverse events or discontinuations due to adverse events ([13]; both periods): no serious adverse events or discontinuations due to adverse events | Total number of treatment-emergent adverse events ([13]; both periods, single oral etamicastat 200 mg): six | Abnormalities in vital signs, ECG or laboratory safety tests ([13]; during the study): no clinically significant abnormality; also recorded: No clinically relevant abnormalities | Number of TEAEs ([13]; fed period (abdominal pain, asthenia, headache, intercostal pain)): four | Proportion of subjects reporting treatment-emergent adverse events ([13]; of 12 subjects, single oral etamicastat 200 mg, both periods): 33.3% | Overall tolerability ([13]; single oral 200 mg, fasting and fed periods, healthy male subjects): well tolerated | Bioequivalence fed vs fasting for Cmax [4, 16]: did not fit the claim of bioequivalence; also recorded: does not fit the claim of bioequivalence | Bioequivalence fed vs fasting for extent of exposure (AUClast and AUC∞) [4, 16]: fulfilled the claim of bioequivalence; also recorded: remained within the acceptance interval; also recorded: remained unchanged | AUClast test/reference geometric means ratio (GMR) ([4]; single oral etamicastat 200 mg): 93.59% | AUC∞ test/reference geometric means ratio (GMR) ([4]; single oral etamicastat 200 mg): 96.47% | Cmax test/reference geometric means ratio (GMR) ([4]; single oral etamicastat 200 mg): 72.27% | Effect of food on tmax ([4]; fed vs fasting, Wilcoxon signed rank test): prolonged; also recorded: significantly delayed; also recorded: significantly increased | Decrease of Cmax as a result of food intake ([4]; fed vs fasting, single oral etamicastat 200 mg): 28% | Increase of the extent of systemic exposure with dose [5]: approximately dose-proportional | Linearity of pharmacokinetics [5]: linear pharmacokinetics | Etamicastat dose recovered in urine in the form of etamicastat and BIA 5-961 ([5]; once-daily dosing): Approximately 40% | Time to attain steady-state plasma concentrations ([5]; once-daily dosing): up to 9 days | Tolerability ([5]; orally, doses up to 600mg once daily for 10 days, male healthy volunteers): appears to be well tolerated

CCCCc1ccc(C(=O)O)nc1 [fusaric acid]
Potency as DβH inhibitor [6, 15]: low potency | Selectivity for DβH [6, 15]: poor selectivity | Side effects [7]: toxic side effects

NCc1c[nH]c(=S)n1[C@H]1CCc2c(F)cc(F)cc2C1 [nepicastat]
Potency as DβH inhibitor ([6]; third-generation DβH inhibitor, compared with first and second generation): much greater potency | Crossing of the blood-brain barrier [14]: cross the blood-brain barrier
